Sampled rows, rich in hits. Any-hit rate of the full collection: about 2.2%.
NF-kB expr up = raises NF-kB expression in human neuronal cells; NF-kB reporter expression; hits give high values; fold change at 12.5 µM; 1.6% of 190,000 active; AID 1239; in the data active = fold change above about 3.3
APP 5'UTR act = activates APP 5'UTR luciferase reporter. SH-SY5Y APP 5'UTR luciferase reporter, luminescence; zero percent = DMSO vehicle wells. activation, % at 2 µM. 1% of 190,000 active;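 active = activation above a set limit, based on mean plus 3 SD of controls, cut at about 140% in these data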
C8 TRAIL sens = sensitizes caspase-8 expressing cells to TRAIL; NB7+C8 cells + TRAIL, ATPlite viability luminescence; 1% of 360,000 active; inhibition (viability loss, TRAIL sensitization), % at 10 µM;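 active = compounds causing at least 50% loss of cell viability in the single-dose screen, relative to plate controls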
FLuc inh counter = Photinus pyralis luciferase inhibition counter-screen; P08659; ATPLite firefly luciferase biochemical luminescence, 10 min; inhibition, % at 10 µM; 1.5% of 200,000 active; AID 1006;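 active = inhibition above about 50% when tested at 10 µM, limit read from the data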
Target sequence (P08659 whole entry, looked up): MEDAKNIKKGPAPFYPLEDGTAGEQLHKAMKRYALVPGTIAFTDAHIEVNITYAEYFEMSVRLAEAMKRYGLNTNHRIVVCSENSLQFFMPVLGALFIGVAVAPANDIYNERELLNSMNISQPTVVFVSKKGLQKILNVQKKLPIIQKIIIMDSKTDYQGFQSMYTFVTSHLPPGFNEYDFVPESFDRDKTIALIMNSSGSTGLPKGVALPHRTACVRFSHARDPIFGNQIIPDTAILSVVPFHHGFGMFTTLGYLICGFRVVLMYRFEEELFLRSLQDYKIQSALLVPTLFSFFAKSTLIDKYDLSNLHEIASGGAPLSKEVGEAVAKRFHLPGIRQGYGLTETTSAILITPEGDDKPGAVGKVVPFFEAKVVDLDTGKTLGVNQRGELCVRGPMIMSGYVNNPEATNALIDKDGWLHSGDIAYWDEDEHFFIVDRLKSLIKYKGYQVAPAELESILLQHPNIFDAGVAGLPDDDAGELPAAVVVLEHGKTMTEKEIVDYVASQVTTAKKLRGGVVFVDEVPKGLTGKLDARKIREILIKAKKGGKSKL
FLuc stim CS = firefly luciferase counter-screen for stimulation assays | P08659 | 200,000 tested, under 10 active | activation factor at 10 µM | AID 1027 | ATPlite luciferase biochemical, luminescence, 10 min; 0 = ATP-free wells, 1 = DMSO control;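 active = luciferase activation factor, scaled between plate controls, of at least 2 with compound at 10 µM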
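Assay system: Luciferase/luciferin detection reagent, cell-free biochemical luciferase assay / Also added: ATP substrate / Schedule: 10 min at ambient temperature / Measured by: luminescence measurement of luciferase light output / Benchmarks: low control with PBS replacing ATP, high control enzyme plus ATP without compound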
PPC-1+TRAIL kill = PPC-1 cancer cell killing with TRAIL present; PPC-1 cells + TRAIL, ATPLite viability luminescence; 0.41% of 220,000 active; cell killing (% activity), % at 4 µM or 5 µM;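 active = cell killing above 50% in the first pass at 4 µM, then a duplicate retest at 5 µM averaging 50% or more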;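 note: plate controls were cells with TRAIL plus DMSO for no effect and medium-only wells lacking cells for full effect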
Active calls of the source: *; / = no result shown.

SMILES	NF-kB expr up	APP 5'UTR act	C8 TRAIL sens	FLuc inh counter	FLuc stim CS	PPC-1+TRAIL kill
CC1(C)CC(=O)C/C(=N/Nc2nc3ccccc3s2)C1	0.61	57	21	-1	1	14
CCOC(=O)c1cnc(SCc2ccccc2)nc1N	9*	146*	6	8	0.9	11
O=C1OC(c2ccccc2)=C/C1=C/c1cccs1	1.4	18	-6	79*	0.2	8
CC(C)c1cc(C(=O)Nc2cc(Br)ccc2O)no1	7.5*	38	15	5	1	5
NS(=O)(=O)c1ccc(N=Nc2c(-c3ccccc3)[nH]n(-c3nc(-c4ccccc4)cs3)c2=O)cc1	0.27	21	54*	-5	1.1	15
CC(C)c1ccc(/C=C2\SC(=O)N(CC(=O)NC3C=CS(=O)(=O)C3)C2=O)cc1 (stereo not given)	/	/	54*	/	/	/
CCN(CC)c1ccc2cc(-c3nc4ccccc4n3C)c(=O)oc2c1	4.1*	-87	29	24	0.8	13
Cc1ccc(C(=O)CSc2nnc3ccccn23)c(C)c1	4.1*	167*	7	24	0.8	12
COc1ccc(CNc2nc3ccccc3n2C)c(OC)c1	3.4*	120	11	26	0.7	-4
O=c1[nH]c2ccccc2nc1Cc1ccccc1	0.91	-19	-7	0	1	-11
CCOC(=O)CSc1nc2cc(C)ccc2cc1C#N	7.1*	135	53*	-6	1.1	14
O=C(N/N=C/c1ccc([N+](=O)[O-])o1)c1cc(-c2ccc(-c3ccccc3)cc2)nc2ccccc12	/	-90	87*	93*	0.1	80*
O=C(NCCc1ccccc1)C1Cc2c(-c3ccc(Cl)cc3)ccnc2O1 (stereo not given)	/	/	-21	/	/	/
CCOC(=O)CSc1nc2cc3c(cc2cc1C#N)OCO3	4.1*	112	-4	-7	1.1	-3
COc1cccc(-c2cccc(-c3nc(C(=O)NCCCN4CCOCC4)cc4c3[C@H](CCO)N(S(=O)C(C)(C)C)C4)c2)c1 (stereo not given in full)	/	/	-1	/	/	/
O=C(C[C@H]1C[C@@H]2c3cc(NC(=O)Nc4ccccc4)ccc3O[C@@H]2[C@@H](CO)O1)NCC1CC1	/	/	6	/	/	/
S=C1Nc2ccccc2CS1	/	/	-11	/	/	/
CCN(C)C1CN(Cc2cn(Cc3cc(C)cc(C)c3)nn2)S(=O)(=O)C1 (stereo not given)	/	/	-4	/	/	/
O=C(Nc1cccc(Cl)c1)c1cnn2cccnc12	3.7*	87	9	21	0.8	3
CC(=O)Oc1cccc(N2C(=O)c3cccc4c([N+](=O)[O-])ccc(c34)C2=O)c1	/	/	36	/	/	/
Cc1cc(Oc2ccccc2)nc(-c2ccccc2)n1	1.3	2	-2	-7	1.1	17
C[C@@]12C(=O)OC(=O)[C@]1(C)C1CCC2O1	/	/	65*	/	/	/
CC1CCC/C(=N/Nc2nc3ccccc3s2)C1 (stereo not given)	1.3	140*	4	72*	0.3	26
CNc1cncc(-c2ccc(CN3CCOCC3)cc2)n1	/	/	6	/	/	/
Cc1c(CN(C)C)c2c(n1Cc1ccccc1)C(=O)c1ccc(Br)cc1-2	0.96	4	20	-5	1	21
SMILES	NF-kB expr up	APP 5'UTR act	C8 TRAIL sens	FLuc inh counter	FLuc stim CS	PPC-1+TRAIL kill
COC(=O)[C@]12CCCCC=C1N(CCc1ccc(OC)c(OC)c1)C(=O)[C@H](CC(=O)NCC1CCCCC1)C2	/	/	-22	/	/	/
O=C(N/N=C/c1cc(Br)ccc1O)c1ccccc1Cl	1.8	-41	56*	8	0.9	43
Cc1cc(C(=O)Cn2nc(C(=O)O)c3ccccc3c2=O)c(C)n1-c1cccc(C(F)(F)F)c1	/	/	7	/	/	5
CCCCCCCCN1C(=O)[C@H](CC(=O)N2CCSCC2)C[C@@]2(C(=O)OC)CCCCC=C12	/	/	-1	/	/	/
CC1(c2ccccc2)NC(=S)N2C1NC(=S)N2c1ccccc1 (stereo not given)	1.5	1	-7	-4	1	-4
COC(=O)c1oc2ccc(OC)cc2c1N	1.7	21	19	38	0.6	10
CCOC(=O)C1(C)CCCN1C(=O)c1sccc1C (stereo not given)	/	/	10	/	/	/
C[C@H]1CN([C@@H](C)CO)C(=O)c2cc(Br)cnc2O[C@H]1CN(C)Cc1ccc(Oc2ccccc2)cc1	/	/	15	/	/	/
Cc1ccc(C(=O)/C=C/Nc2ccccn2)cc1	/	115	82*	/	/	/
O=C(NCCc1ccccc1)C(=O)NCc1ccncc1	1.2	-9	-5	50*	0.5	13
COc1ccc(OC)c(NC(=O)COc2cc(O)c3c(c2)OC(C)(C)CC3=O)c1	/	/	17	/	/	/
O/N=C/c1ccc(OCc2ccccc2)c(Br)c1	6.7*	131	24	22	0.8	3
CCCCN1C(=O)C(=O)NC[C@@H]1Cc1ccc(O)cc1	/	/	4	/	/	/
CCOC(=O)c1cnc2c(N=Nc3cccc(Cl)c3)c(N)nn2c1N	1.3	-7	/	7	0.9	17
O=C(NCc1ccccc1)C(c1ccccc1)n1c(-c2ccccn2)nc2ccccc21 (stereo not given)	/	/	4	/	/	/
CCCCNC(=O)C[C@@H]1C[C@@]2(C(=O)OCC)CCCC=C2N(Cc2ccc3c(c2)OCO3)C1=O	/	/	-12	/	/	/
CN(C)/C=C/C(=O)c1ccc(Cl)s1	1.4	6	-3	0	1	35
Cc1cc(=O)oc2cc(OCC(=O)Nc3nccs3)ccc12	/	/	8	/	/	/
c1ccc2c(c1)cnc1ccccc12	/	/	-7	/	/	12
C(=N\N=C\c1cccs1)/c1cccs1	3.3	91	16	83*	0.2	15
CCCCNc1nc(N)nc(-c2cc(Cl)ccc2O)n1	1.6	155*	29	21	0.8	12
NC(Cc1ccc(F)cc1)c1csc(Nc2ccc(C(=O)c3ccccc3)cc2)n1 (stereo not given)	/	/	42	/	/	/
Cc1ccc2nc(-c3ccc(NS(=O)(=O)c4ccc(F)c(F)c4)cc3)sc2c1	6.5*	180*	31	55*	0.5	20
COc1ccc(N=Cc2[nH]c3ccccc3c2O)cc1	1.7	87	0	86*	0.1	21
CSc1cccc(NC(=O)c2cnccn2)c1	1.5	3	2	5	0.9	-5
Nc1cc2nc[nH]c2cc1N	1.6	163*	4	15	0.8	16
CCOc1ccccc1C(=O)NN1C(=O)C2CCCCC2C1=O (stereo not given)	0.96	16	-9	-4	1	17
COc1cccc(-c2cc(C(=O)O)no2)c1	1.1	2	-5	-3	1	-2
O=C(c1ccccc1)c1nnc(-c2ccccc2F)o1	9.8*	90	-6	78*	0.2	3
Cc1c(CN(C)C)c2c(n1C)C(=O)c1ccc(Br)cc1-2	3.3*	15	-2	-5	1	1
